According to ChEMBL document CHEMBL3351408, “Bioactive diterpenoids and flavonoids from the aerial parts of Scoparia dulcis” (J Nat Prod, 2014):

Tests used:
[1] = target: T1, Peroxisome proliferator-activated receptor gamma (Mus musculus, UniProt P37238); assay: Agonist activity at mouse PPARgamma expressed in HEK293 cells co-expressing with Gal4 reporter vector after 24 hrs by dual-luciferase reporter assay; format: cell-based
T1 sequence (P37238 whole entry): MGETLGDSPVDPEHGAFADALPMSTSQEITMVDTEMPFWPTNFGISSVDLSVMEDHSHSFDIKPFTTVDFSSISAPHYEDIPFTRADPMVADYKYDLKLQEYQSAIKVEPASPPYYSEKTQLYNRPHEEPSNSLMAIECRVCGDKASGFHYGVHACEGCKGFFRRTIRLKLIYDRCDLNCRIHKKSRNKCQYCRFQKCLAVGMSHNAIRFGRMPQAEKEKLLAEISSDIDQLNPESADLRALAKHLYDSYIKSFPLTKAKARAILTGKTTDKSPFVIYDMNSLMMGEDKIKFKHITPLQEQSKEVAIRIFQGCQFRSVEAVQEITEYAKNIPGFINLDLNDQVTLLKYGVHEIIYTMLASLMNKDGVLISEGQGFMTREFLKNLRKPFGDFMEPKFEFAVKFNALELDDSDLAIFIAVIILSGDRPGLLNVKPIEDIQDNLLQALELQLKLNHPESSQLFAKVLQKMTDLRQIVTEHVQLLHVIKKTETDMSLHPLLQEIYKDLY
Method in brief: (§1)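 HEK-293 cells grown in DMEM with 10% FBS at 37 °C under 5% CO2 and plated at 1 × 10^4 cells/well. Cells co-transfected with pCMX-Gal-mPPARγ-LBD and MH100×4TK-Luc reporter, using Renilla as internal control. Compounds added at a range of concentrations for 24 h, then dual-luciferase read-out. EC50 is the concentration giving half-maximal fold activation; Emax is the maximal fold activation. Means ± SD from four independent experiments.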

[2] = target: T2, Peroxisome proliferator-activated receptor gamma (Mus musculus) (UniProt P37238); assay: Agonist activity at mouse PPARgamma expressed in HEK293 cells co-expressing with Gal4 reporter vector assessed as fold activation after 24 hrs by dual-luciferase reporter assay; format: cell-based; method in brief: as §1
T2 sequence (whole entry): T1 sequence (P37238 whole entry)

[3] = Inhibition of Saccharomyces cerevisiae alpha-glucosidase

Row | Structure (SMILES) | EC50 [1] [µM] | Emax [2] | IC50 [3] [µM]
1 | COc1ccc(-c2oc3cc(O)cc(O)c3c(=O)c2O[C@@H]2O[C@H](COC(=O)/C=C/c3ccc(O)cc3)[C@@H](O)[C@H](O)[C@H]2O)cc1OC | > 100 | – | –
2 | COc1c(O[C@@H]2O[C@H](CO)[C@@H](O)[C@H](O)[C@H]2O)cc2oc(-c3ccc(O)cc3)cc(=O)c2c1O [HISPIDULOSIDE] | > 100 | – | –
3 | C=C1[C@@H](CC/C(C)=C/CO)[C@@]2(C)CCC[C@](C)(C(=O)O)[C@@H]2[C@H](OC(=O)c2ccccc2)[C@H]1O | > 100 | – | –
4 | O=c1cc(-c2ccc(O)cc2)oc2cc(O)c(O)c(O)c12 [SCUTELLAREIN] | 16.4 | 3.4 | –
5 | CC(=O)O[C@@H]1[C@@H](OC(=O)c2ccccc2)[C@@H]2[C@](C)(CCC[C@@]2(C)C(=O)O)[C@H](CC/C(C)=C/CO)[C@@]12CO2 | > 100 | – | –
6 | C[C@H]1O[C@H](O[C@H]2[C@H](O)[C@@H](O)[C@@H](O[C@H]3[C@H](O)[C@@H](O)C(O)O[C@@H]3CO)O[C@@H]2CO)[C@H](O)[C@@H](O)[C@@H]1N[C@H]1C=C(CO)[C@@H](O)[C@H](O)[C@H]1O (some centres undefined) [ACARBOSE] | – | – | 3760
7 | COc1ccc(-c2cc(=O)c3c(O)c(OC)c(O)c(OC)c3o2)cc1O | 4.3 | 2 | –
8 | COc1ccc(-c2cc(=O)c3c(O)c(OC)c(O[C@@H]4O[C@H](CO[C@@H]5O[C@@H](C)[C@H](O)[C@@H](O)[C@H]5O)[C@@H](O)[C@H](O)[C@H]4O)cc3o2)cc1 [PECTOLINARIN] | > 100 | – | –
9 | CN(CCOc1ccc(CC2SC(=O)NC2=O)cc1)c1ccccn1 (centres undefined) | – | 11.8 | –
10 | COc1c(O)cc2oc(-c3ccc(O)cc3)cc(=O)c2c1O [HISPIDULIN] | 7.3 | 11.3 | –
11 | O=c1cc(-c2ccc(O)cc2)oc2c([C@@H]3OC[C@H](O)[C@H](O)[C@H]3O)c(O)cc(O)c12 | > 100 | – | –
12 | C=C1C[C@@H](OC(=O)c2ccccc2)[C@@H]2[C@](C)(CCC[C@@]2(C)C(=O)O)[C@@H]1CC/C(C)=C/CO [SCOPARIC ACID A] | > 100 | – | –
13 | C[C@@]12CC[C@]3(C1)[C@H](CC2=O)C[C@@H](OC(=O)c1ccccc1)[C@@H]1[C@]3(C)CCC[C@]1(C)C(=O)O [4-EPI-SCOPADULCIC ACID B] | > 100 | – | 14.6
14 | C=C1[C@@H](CC/C(C)=C/CO)[C@@]2(C)CCC[C@](C)(C(=O)O)[C@@H]2[C@H](OC(=O)c2ccccc2)[C@H]1OC(C)=O | 0.9 | 24.7 | –
15 | O=c1cc(-c2ccc(O)c(O)c2)oc2cc(O)cc(O)c12 [LUTEOLIN] | 2.3 | 7.6 | –
16 | C=C(C)[C@@H]1CC[C@]2(C(=O)O)CC[C@]3(C)[C@H](CC[C@@H]4[C@@]5(C)CC[C@H](O)C(C)(C)[C@@H]5CC[C@]43C)[C@@H]12 [BETULINIC ACID] | > 100 | – | –
17 | O=c1cc(-c2ccc(O)cc2)oc2cc(O)cc(O)c12 [APIGENIN] | 24.9 | 3.4 | –
